ChEMBL document CHEMBL1124553, “Brain-specific chemical delivery systems for beta-lactam antibiotics. In vitro and in vivo studies of some dihydropyridine and dihydroisoquinoline derivatives of benzylpenicillin in rats” (J Med Chem, 1989)
Values belong to the molecule of their own block, whether it stands above or below them.

How the values were obtained:
[1] = system: Rattus norvegicus; experiment: Concentration of compound in rat lung after intravenous injection of 20 mg/kg benzyl-penicillin after 40 min; format: functional, organism-based; design: dose 20 mg/kg
In short: (§1)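 Male Sprague-Dawley rats (200-250 g), conscious, received 60 µmol/kg (equimolar to 20 mg/kg benzylpenicillin) by tail-vein injection. Benzylpenicillin K was given in water/ethanol/propylene glycol, and the delivery systems in ethanol:propylene glycol 7:3, at 20 mg/mL. Rats were decapitated at set times (4-6 per point), with trunk blood heparinized and brain, kidney, liver and lung frozen. Benzylpenicillin was measured by disk microbioassay (Bacillus subtilis ATCC 6633) after >5-volume sterile-water dilution or homogenization, against matrix calibration curves; assay limit 0.05 µg/mL.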

[2] = system: Rattus norvegicus; experiment: Concentration of compound in rat brain after intravenous injection of 20 mg/kg benzyl-penicillin after 1 min; format: functional, organism-based; design: dose 20 mg/kg; in short: as §1
[3] = system: Rattus norvegicus; experiment: Concentration of compound in rat brain after intravenous injection of 20 mg/kg benzyl-penicillin after 10 min; format: functional, organism-based; design: dose 20 mg/kg; in short: as §1
[4] = system: Rattus norvegicus; experiment: Concentration of compound in rat kidney after intravenous injection of 20 mg/kg benzyl-penicillin after 1 min; format: functional, organism-based; design: dose 20 mg/kg; in short: as §1
[5] = system: Rattus norvegicus; experiment: Concentration of compound in rat liver after intravenous injection of 20 mg/kg benzyl-penicillin after 10 min; format: functional, organism-based; design: dose 20 mg/kg; in short: as §1
[6] = system: Rattus norvegicus; experiment: Concentration of compound in rat kidney after intravenous injection of 20 mg/kg benzyl-penicillin after 3 min; format: functional, organism-based; design: dose 20 mg/kg; in short: as §1
[7] = species on record: Oryctolagus cuniculus; experiment: Pseudo first-order rate constant (K) for disappearance of compound from rabbit 10% brain homogenate; format: ADME
In short: (§2)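 Freshly collected whole blood (rat trunk blood; rabbit) or 10% w/v brain homogenate made in pH 7.4 phosphate buffer (μ = 0.15), prewarmed to 37 °C. Compound added from 8 mM DMSO stock to a final 40 μM. Timed 0.3 mL samples were quenched in 8% DMSO/acetonitrile, centrifuged, filtered and analysed by reversed-phase C8 HPLC-UV. K came from linear regression of log peak height versus time; n=3 animal samples.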

[8] = Half-life for disappearance of compound from rat 10% brain homogenate; format: ADME
In short: (§3)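 Freshly collected whole blood, or 10% w/v brain homogenate in pH 7.4 phosphate buffer (ionic strength 0.15), was prewarmed to 37 °C. Compound was spiked from an 8 mM DMSO stock to 40 µM final. Timed samples were quenched in 8% DMSO/acetonitrile, centrifuged, filtered and analyzed by reversed-phase C8 HPLC with UV detection. K came from linear regression of log peak height versus time, with t1/2 derived from it. Values are mean ± SE of three determinations in different animal samples.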

[9] = system: Rattus norvegicus; experiment: Concentration of compound in rat liver after intravenous injection of 20 mg/kg benzyl-penicillin after 40 min; format: functional, organism-based; design: dose 20 mg/kg; in short: as §1
[10] = system: Rattus norvegicus; experiment: Concentration of compound in rat blood after intravenous injection of 20 mg/kg benzyl-penicillin after 1 min; format: functional, organism-based; design: dose 20 mg/kg; in short: as §1
[11] = system: Rattus norvegicus; experiment: Concentration of compound in rat kidney after intravenous injection of 20 mg/kg benzyl-penicillin after 20 min; format: functional, organism-based; design: dose 20 mg/kg; in short: as §1
[12] = system: Rattus norvegicus; experiment: Concentration of compound in rat blood after intravenous injection of 20 mg/kg benzyl-penicillin after 40 min; format: functional, organism-based; design: dose 20 mg/kg; in short: as §1
[13] = system: Rattus norvegicus; experiment: Concentration of compound in rat brain after intravenous injection of 20 mg/kg benzyl-penicillin after 3 min; format: functional, organism-based; design: dose 20 mg/kg; in short: as §1
[14] = system: Rattus norvegicus; experiment: Concentration of compound in rat lung after intravenous injection of 20 mg/kg benzyl-penicillin after 3 min; format: functional, organism-based; design: dose 20 mg/kg; in short: as §1
[15] = system: Rattus norvegicus; experiment: Concentration of compound in rat brain after intravenous injection of 20 mg/kg benzyl-penicillin after 40 min; format: functional, organism-based; design: dose 20 mg/kg; in short: as §1
[16] = species on record: Rattus norvegicus; experiment: Half-life for disappearance of compound from rat whole blood; Compound was unstable; format: ADME, organism-based; details: in vitro; in short: as §3
[17] = species on record: Canis familiaris; experiment: Pseudo first-order rate constant (K) for disappearance of compound from dog whole blood; format: ADME, organism-based, Canis lupus familiaris; in short: as §3
[18] = system: Rattus norvegicus; experiment: Concentration of compound in rat lung after intravenous injection of 20 mg/kg benzyl-penicillin after 60 min; format: functional, organism-based; design: dose 20 mg/kg; in short: as §1
[19] = species on record: Homo sapiens; experiment: Pseudo first-order rate constant (K) for disappearance of compound from human whole blood; format: ADME, organism-based; in short: as §3
[20] = system: Rattus norvegicus; experiment: Concentration of compound in rat liver after intravenous injection of 20 mg/kg benzyl-penicillin after 20 min; format: functional, organism-based; design: dose 20 mg/kg; in short: as §1
[21] = Half-life for disappearance of compound from rabbit whole blood; format: ADME, organism-based, Oryctolagus cuniculus; in short: as §3
[22] = system: Rattus norvegicus; experiment: Concentration of compound in rat brain after intravenous injection of 20 mg/kg benzyl-penicillin after 20 min; format: functional, organism-based; design: dose 20 mg/kg; in short: as §1
[23] = species on record: Rattus norvegicus; experiment: Pseudo first-order rate constant (K) for disappearance of compound from rat 10% brain homogenate; format: ADME; in short: as §2
[24] = Half-life for disappearance of compound from human whole blood; format: ADME, organism-based; in short: as §3
[25] = system: Rattus norvegicus; experiment: Concentration of compound in rat kidney after intravenous injection of 20 mg/kg benzyl-penicillin after 60 min; format: functional, organism-based; design: dose 20 mg/kg; in short: as §1
[26] = system: Rattus norvegicus; experiment: Concentration of compound in rat blood after intravenous injection of 20 mg/kg benzyl-penicillin after 5 min; format: functional, organism-based; design: dose 20 mg/kg; in short: as §1
[27] = system: Rattus norvegicus; experiment: Concentration of compound in rat lung after intravenous injection of 20 mg/kg benzyl-penicillin after 5 min; format: functional, organism-based; design: dose 20 mg/kg; in short: as §1
[28] = Half-life for disappearance of compound from rabbit 10% brain homogenate; format: ADME, Oryctolagus cuniculus; in short: as §3
[29] = system: Rattus norvegicus; experiment: Concentration of compound in rat brain after intravenous injection of 20 mg/kg benzyl-penicillin after 60 min; format: functional, organism-based; design: dose 20 mg/kg; in short: as §1
[30] = system: Rattus norvegicus; experiment: Concentration of compound in rat liver after intravenous injection of 20 mg/kg benzyl-penicillin after 1 min; format: functional, organism-based; design: dose 20 mg/kg; in short: as §1
[31] = system: Rattus norvegicus; experiment: Concentration of compound in rat brain after intravenous injection of 20 mg/kg benzyl-penicillin after 5 min; format: functional, organism-based; design: dose 20 mg/kg; in short: as §1
[32] = system: Rattus norvegicus; experiment: Concentration of compound in rat blood after intravenous injection of 20 mg/kg benzyl-penicillin after 60 min; format: functional, organism-based; design: dose 20 mg/kg; in short: as §1
[33] = system: Rattus norvegicus; experiment: Concentration of compound in rat lung after intravenous injection of 20 mg/kg benzyl-penicillin after 20 min; format: functional, organism-based; design: dose 20 mg/kg; in short: as §1
[34] = system: Rattus norvegicus; experiment: Concentration of compound in rat lung after intravenous injection of 20 mg/kg benzyl-penicillin after 1 min; format: functional, organism-based; design: dose 20 mg/kg; in short: as §1
[35] = system: Rattus norvegicus; experiment: Concentration of compound in rat blood after intravenous injection of 20 mg/kg benzyl-penicillin after 10 min; format: functional, organism-based; design: dose 20 mg/kg; in short: as §1
[36] = system: Rattus norvegicus; experiment: Concentration of compound in rat liver after intravenous injection of 20 mg/kg benzyl-penicillin after 3 min; format: functional, organism-based; design: dose 20 mg/kg; in short: as §1
[37] = system: Rattus norvegicus; experiment: Concentration of compound in rat kidney after intravenous injection of 20 mg/kg benzyl-penicillin after 10 min; format: functional, organism-based; design: dose 20 mg/kg; in short: as §1
[38] = system: Rattus norvegicus; experiment: Concentration of compound in rat lung after intravenous injection of 20 mg/kg benzyl-penicillin after 10 min; format: functional, organism-based; design: dose 20 mg/kg; in short: as §1
[39] = system: Rattus norvegicus; experiment: Concentration of compound in rat liver after intravenous injection of 20 mg/kg benzyl-penicillin after 60 min; format: functional, organism-based; design: dose 20 mg/kg; in short: as §1
[40] = system: Rattus norvegicus; experiment: Concentration of compound in rat blood after intravenous injection of 20 mg/kg benzyl-penicillin after 3 min; format: functional, organism-based; design: dose 20 mg/kg; in short: as §1
[41] = Half-life for disappearance of compound from dog whole blood; format: ADME, organism-based, Canis lupus familiaris; in short: as §3
[42] = system: Rattus norvegicus; experiment: Concentration of compound in rat blood after intravenous injection of 20 mg/kg benzyl-penicillin after 20 min; format: functional, organism-based; design: dose 20 mg/kg; in short: as §1
[43] = system: Rattus norvegicus; experiment: Concentration of compound in rat kidney after intravenous injection of 20 mg/kg benzyl-penicillin after 40 min; format: functional, organism-based; design: dose 20 mg/kg; in short: as §1
[44] = system: Rattus norvegicus; experiment: Concentration of compound in rat liver after intravenous injection of 20 mg/kg benzyl-penicillin after 5 min; format: functional, organism-based; design: dose 20 mg/kg; in short: as §1
[45] = system: Rattus norvegicus; experiment: Concentration of compound in rat kidney after intravenous injection of 20 mg/kg benzyl-penicillin after 5 min; format: functional, organism-based; design: dose 20 mg/kg; in short: as §1
[46] = species on record: Oryctolagus cuniculus; experiment: Pseudo first-order rate constant (K) for disappearance of compound from rabbit whole blood; format: ADME, organism-based; in short: as §2
[47] = species on record: Rattus norvegicus; experiment: Pseudo first-order rate constant (K) for disappearance of compound from rat whole blood; Compound was unstable; format: ADME, organism-based; in short: as §2
[48] = Pseudo first-order rate constant (K) for disappearance of compound from rat whole blood; format: ADME, tissue-based; in short: as §2
[49] = Half-life for disappearance of compound from rat whole blood; format: ADME, organism-based; in short: as §3

K [7]: 0.174 min⁻¹
half-life [8]: 2.4 min
T1/2 [16]: Unstable
K [17]: 0.168 min⁻¹
K [19]: 0.043 min⁻¹
half-life [21]: 0.8 min
K [23]: 0.296 min⁻¹
half-life [24]: 16.2 min
half-life [28]: 4 min
half-life [41]: 4.1 min
K [46]: 0.903 min⁻¹
K [47]: Unstable
SMILES: CN1C=CCC(C(=O)OCCOC(=O)C2N3C(=O)C(NC(=O)Cc4ccccc4)C3SC2(C)C)=C1 (centres undefined)
Concentration [1]: 5 µg/mL
Concentration [2]: 8.8 µg/mL
Concentration [3]: 3.9 µg/mL
Concentration [4]: 37.9 µg/mL
Concentration [5]: 11.4 µg/mL
Concentration [6]: 56.4 µg/mL
Concentration [9]: 1.5 µg/mL
Concentration [10]: 22.7 µg/mL
Concentration [11]: 10.3 µg/mL
Concentration [12]: 0.7 µg/mL
Concentration [13]: 3.5 µg/mL
Concentration [14]: 32.4 µg/mL
Concentration [15]: 1.1 µg/mL
Concentration [18]: 2.8 µg/mL
Concentration [20]: 4.7 µg/mL
Concentration [22]: 2.4 µg/mL
Concentration [25]: 2.1 µg/mL
Concentration [26]: 10.7 µg/mL
Concentration [27]: 31.2 µg/mL
Concentration [29]: 0.7 µg/mL
Concentration [30]: 11.1 µg/mL
Concentration [31]: 3.7 µg/mL
Concentration [32]: 0.3 µg/mL
Concentration [33]: 7.2 µg/mL
Concentration [34]: 37.7 µg/mL
Concentration [35]: 5.6 µg/mL
Concentration [36]: 10.9 µg/mL
Concentration [37]: 30.3 µg/mL
Concentration [38]: 24.5 µg/mL
Concentration [39]: 0.6 µg/mL
Concentration [40]: 9 µg/mL
Concentration [42]: 1.9 µg/mL
Concentration [43]: 3.4 µg/mL
Concentration [44]: 12.6 µg/mL
Concentration [45]: 54.6 µg/mL

K [7]: 0.043 min⁻¹
half-life [8]: 28.2 min
K [48]: 0.435 min⁻¹
K [17]: 0.061 min⁻¹
K [19]: 0.105 min⁻¹
half-life [21]: 2 min
K [23]: 0.025 min⁻¹
half-life [24]: 6.7 min
half-life [28]: 16.7 min
half-life [49]: 1.6 min
half-life [41]: 11.5 min
K [46]: 0.33 min⁻¹
SMILES: C[n+]1cccc(C(=O)OCCOC(=O)C2N3C(=O)C(NC(=O)Cc4ccccc4)C3SC2(C)C)c1.[I-] (centres undefined)
